PMC8606101 (The Biochemical journal, 2017)
Entries after “also recorded” stand apart in the source; their conditions may differ. Read-outs that look alike come from different tables or passages of the source.

Assays:
[1] = system: ADAM10; settings: cited from earlier work; for IC50: read-out: Potency (IC50/inhibition constant) ADAM10, cell-based
[2] = biological target: T1, ADAM9 (Mus musculus, UniProt Q61072); type: cell-based; settings: for dose dependence of inhibition of ADAM9-dependent release of EphB4-AP: titration; for stimulation of ADAM9-dependent shedding of EphB4-AP: 20 ng/ml PMA, 100 μM PV or 2.5 μM IO, 30 minutes
T1 sequence (Q61072 30-845): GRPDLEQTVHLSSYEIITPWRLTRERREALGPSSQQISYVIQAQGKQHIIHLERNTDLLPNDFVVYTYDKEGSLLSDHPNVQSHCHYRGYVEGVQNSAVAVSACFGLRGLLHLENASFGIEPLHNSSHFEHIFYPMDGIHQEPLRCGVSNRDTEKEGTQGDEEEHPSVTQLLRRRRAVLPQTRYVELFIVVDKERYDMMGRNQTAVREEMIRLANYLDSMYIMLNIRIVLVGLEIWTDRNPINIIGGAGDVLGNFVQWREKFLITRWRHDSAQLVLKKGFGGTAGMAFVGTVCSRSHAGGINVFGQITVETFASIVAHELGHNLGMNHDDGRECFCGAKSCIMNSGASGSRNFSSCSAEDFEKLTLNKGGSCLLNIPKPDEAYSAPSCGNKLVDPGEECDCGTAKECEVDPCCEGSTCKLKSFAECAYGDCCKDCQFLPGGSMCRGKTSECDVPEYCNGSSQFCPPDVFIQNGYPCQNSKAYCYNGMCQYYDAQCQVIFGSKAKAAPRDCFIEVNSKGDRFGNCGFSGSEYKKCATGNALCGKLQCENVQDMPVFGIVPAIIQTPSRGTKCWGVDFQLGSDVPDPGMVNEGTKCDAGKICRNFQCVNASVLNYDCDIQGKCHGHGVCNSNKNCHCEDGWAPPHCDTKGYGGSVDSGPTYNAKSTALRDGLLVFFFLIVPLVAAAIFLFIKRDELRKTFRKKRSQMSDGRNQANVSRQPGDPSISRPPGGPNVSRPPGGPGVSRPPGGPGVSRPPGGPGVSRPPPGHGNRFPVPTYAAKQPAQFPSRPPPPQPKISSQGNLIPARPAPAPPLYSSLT

[3] = biological target: T2, ADAM10 (Mus musculus, UniProt O35598); assay: ADAM10-dependent shedding of BTC-AP in wild type mEFs; type: cell-based; settings: WT mEFs, Supplementary Figure 2
T2 sequence (O35598 215-749): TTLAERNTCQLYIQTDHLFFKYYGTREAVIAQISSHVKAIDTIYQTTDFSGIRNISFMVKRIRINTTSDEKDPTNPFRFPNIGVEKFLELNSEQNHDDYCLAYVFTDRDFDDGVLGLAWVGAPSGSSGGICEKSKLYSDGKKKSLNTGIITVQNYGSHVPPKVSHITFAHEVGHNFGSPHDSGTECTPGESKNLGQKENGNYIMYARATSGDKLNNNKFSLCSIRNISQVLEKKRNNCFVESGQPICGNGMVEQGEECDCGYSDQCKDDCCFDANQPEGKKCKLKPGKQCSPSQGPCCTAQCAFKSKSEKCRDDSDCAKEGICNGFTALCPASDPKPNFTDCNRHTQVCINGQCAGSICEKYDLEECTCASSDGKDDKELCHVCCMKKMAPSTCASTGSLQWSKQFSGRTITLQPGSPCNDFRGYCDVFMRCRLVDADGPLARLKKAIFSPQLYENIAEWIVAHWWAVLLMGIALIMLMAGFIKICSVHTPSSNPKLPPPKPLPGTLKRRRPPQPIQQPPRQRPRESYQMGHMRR
Procedure, shortened: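 Wild-type mEFs were transiently transfected with AP-tagged betacellulin using Lipofectamine2000. Cells were washed 1 h in OptiMEM, then given fresh OptiMEM with or without test compound for 30 min to 2 h. AP activity was measured colorimetrically in supernatant and lysate from three identical wells. Shedding = supernatant AP / (lysate + supernatant AP).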

[4] = system: recombinant soluble ADAM9; settings: cited from earlier work; for Ki: read-out: Ki recombinant soluble ADAM9; for inhibition of recombinantly expressed ADAM9: concentrations up to 200 nM
[5] = system: ADAM17; settings: 1 μM; cited from earlier work
[6] = system: ADAM12; settings: read-out: Potency (IC50/inhibition constant) ADAM12, cell-based; cited from earlier work
[7] = system: EphB4-AP background shedding; assay: Basal/background EphB4-AP shedding in cells expressing inactive ADAM9 E>A; type: cell-based, mouse; settings: for effect on EphB4-AP shedding in the absence of active A9 (EA9 cells): 20 ng/ml PMA, 100 μM PV or 2.5 μM IO, 30 minutes
Procedure, shortened: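 Adam10/17-/- mEFs were co-transfected (Lipofectamine2000) with ADAM9 E>A plasmid (1.5 µg per 6-well well) and EphB4-AP (1 µg). After a 1 h OptiMEM wash, cells were held in fresh OptiMEM ± stimuli or inhibitor. Times were 30 min for stimuli (pervanadate freshly made from vanadate + H2O2) and 2 h for inhibitors. Readout was colorimetric AP in supernatant/(lysate+supernatant), as fold over untreated cells; mean ± SEM, ≥3 experiments, Dunnett's test.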

[8] = system: ADAM15; settings: read-out: Potency (IC50/inhibition constant) ADAM15, cell-based; cited from earlier work

CNC(=O)[C@H](Cc1ccccc1)NC(=O)[C@H](CC(C)C)[C@H](CSc1cccs1)C(=O)NO [Batimastat/BB94, Batimastat]
IC50 [1]: ~200 nM
IC50 [2]: 50 nM

CNC(=O)[C@@H](NC(=O)[C@H](CCCc1ccccc1)[C@H](C)N(O)C=O)C(C)(C)C [GI254023X]
lowest concentration inhibiting shedding of the ADAM10 substrate betacellulin-AP [3]: 0.04 µM
IC50 ([4]; read-out: IC50 soluble ADAM9, biochemical assays): 280 ± 110 nM
block of ADAM10 in cell-based assays ([1]; 1 μM): blocks ADAM10
block of ADAM17 in cell-based assays [5]: not ADAM17
effect on ADAM9-mediated shedding of EphB4-AP ([2]; concentrations of up to 10 μM, Adam10/17−/− mEFs): did not block
effect on ADAM9-dependent processing of EphB4-AP ([2]; concentrations up to 5 μM): did not block

CNC(=O)[C@H](Cc1c[nH]c2ccccc12)NC(=O)[C@@H](CC(=O)NO)CC(C)C [GM6001]
IC50 [6]: 5930 nM
IC50 [2]: 720 nM
dose dependence of inhibition of ADAM9-dependent release of EphB4-AP ([2]; Adam10/17−/− mEFs, 2 hours): dose-dependent manner

CNC(=O)[C@@H](NC(=O)[C@H](CC(C)C)[C@H](O)C(=O)NO)C(C)(C)C [Marimastat]
Ki ([4]; biochemical assays): 274 nM
IC50 [2]: 130 nM
dose dependence of inhibition of ADAM9-dependent release of EphB4-AP ([2]; Adam10/17−/− mEFs, 2 hours): dose-dependent manner

CCCCCCCCCCCCCC(=O)O[C@@H]1[C@@H](C)[C@@]2(O)[C@@H](C=C(CO)C[C@]3(O)C(=O)C(C)=C[C@@H]23)[C@@H]2C(C)(C)[C@]12OC(C)=O [PMA, phorbol-12 myristate 13-acetate]
effect on EphB4-AP shedding in the absence of active A9 (EA9 cells) [7]: had no effect
stimulation of ADAM9-dependent shedding of EphB4-AP ([2]; Adam10/17−/− mEFs): did not enhance

CC(C)C[C@H](CC(=O)NO)C(=O)N[C@H](C(=O)N[C@@H](C)C(=O)NCCN)C(C)(C)C [TAPI-2]
Ki ([4]; biochemical assays): 17 nM
dose dependence of inhibition of ADAM9-dependent release of EphB4-AP ([2]; Adam10/17−/− mEFs, 2 hours): dose-dependent manner

C[C@H](CCC(=O)O)C[C@H](C)C[C@H](C)C(=O)/C=C(\O)[C@H](C)C[C@H](C)C/C=C/[C@@H](C)[C@@H](O)[C@@H](C)[C@@H](O)C[C@@H]1CC[C@@](C)([C@H]2CC[C@@](C)([C@@H](C)O)O2)O1 [ionomycin]
effect on EphB4-AP shedding in the absence of active A9 (EA9 cells) [7]: had no effect
stimulation of ADAM9-dependent shedding of EphB4-AP ([2]; Adam10/17−/− mEFs): not responsive

GW280264X
lowest concentration effectively inhibiting ADAM9 activity ([2]; increasing inhibition between 1 and 10 μM): 0.5 µM

TIMP-1: tissue inhibitor of metalloproteinases 1
effect on EphB4 background shedding in EA9 expressing cells ([7]; up to 20 nM, Adam10/17−/− mEFs, 2 hours): no significant effect
inhibition of recombinantly expressed ADAM9 [4]: not inhibited
IC50 [1]: < 1 nM
effect on ADAM9-dependent increase in EphB4-AP shedding ([2]; concentrations up to 20 nM, Adam10/17−/− mEFs, 2 hours): not significantly affected; also recorded: did not affect

pervanadate
effect on EphB4-AP shedding in the absence of active A9 (EA9 cells) [7]: had no effect
stimulation of ADAM9-dependent shedding of EphB4-AP ([2]; Adam10/17−/− mEFs): not responsive

B1: TIMP-3: tissue inhibitor of metalloproteinases 3 (protein, UniProt P35625 24-211, looked up)
Metalloproteinase inhibitor 3: CTCSPSHPQDAFCNSDIVIRAKVVGKKLVKEGPFGTLVYTIKQMKMYRGFTKMPHVQYIHTEASESLCGLKLEVNKYQYLLTGRVYDGKMYTGLCNFVERWDQLTLSQRKGLNYRYHLGCNCKIKSCYYLPCFVTSKNECLWTDMLSNFGYPGYQSKHYACIRQKGGYCSWYRGWAPPDKSIINATDP
inhibition of recombinantly expressed ADAM9 [4]: not inhibited
IC50 [8]: ~20 nM
IC50 [1]: < 1 nM
reduction of the activity of ADAM9 ([2]; 10 nM): 40-50%
effect on ADAM9-dependent EphB4-AP shedding ([2]; 10 nM, Adam10/17−/− mEFs, 2 hours): inhibited ADAM9 partially; also recorded: partially blocked
reduction of the activity of ADAM9 ([2]; 20 nM): 75%
effect on ADAM9-dependent EphB4-AP shedding ([2]; 20 nM, Adam10/17−/− mEFs, 2 hours): strongly
